The results in this text go back to ChEMBL document CHEMBL3232797, “Targeting Staphylococcus aureus quorum sensing with nonpeptidic small molecule inhibitors” (J Med Chem, 2014).

Each structure is given as a SMILES string. In brackets after ≈: the same amount, converted by molar mass. Activity calls are given as the source filed them. No cut-off for these calls is given here.

The test system of series [1] is Staphylococcus aureus. Briefly: Antimicrobial activity against Staphylococcus aureus RN6390B assessed as growth inhibition up to 100 uM after 18 hrs by spectrophotometry. It is filed as functional, organism-based. A digest of the protocol:
(§1)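 Staphylococci were grown at 37 °C with shaking in LB, Mueller–Hinton or CYGP broth, with or without test compound. Growth curves were followed as OD600 over 18 h.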

The test system of series [2] is Staphylococcus aureus. Kind of series: Inhibition of AIP-1-induced AgrC-I activation in Staphylococcus aureus RN6390B up to 100 uM after 55 mins by beta-lactamase reporter assay. A digest of the protocol: (§2)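 The reporter strain was S. aureus RN6390B (pRN6683) carrying agrP3::blaZ. It was grown overnight at 37 °C in CYGP with 5 μg/mL chloramphenicol, diluted 1/100, and grown to OD600 ≈ 0.4. Cells were exposed to AIP-1 (0.01 nM–10 μM) plus compound (0–100 μM) for 55 min at 37 °C, quenched with sodium azide, and read as β-lactamase activity by nitrocefin. Triplicates were run on ≥2 occasions, with IC50 fitted.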
A general note: Reporter assays use an easily measured gene product as a stand-in for the process of interest.

Series [3] in a line: Iron-chelating activity at 50 uM by Chrome Azurol S […] assay. It is filed as physicochemical. A digest of the protocol: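 Chrome azurol S (CAS) assay with compounds at 50 μM. Desferrioxamine (10 μM) served as positive control and MeCN as solvent control.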
The nature of series [4]: Inhibition of AIP-1-induced AgrC-I activation in Staphylococcus aureus RN6390B after 55 mins by beta-lactamase reporter assay. The gist of the method:
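agrP3::blaZ reporter strain RN6390B (pRN6683) grown overnight at 37 °C in CYGP with 5 μg/mL chloramphenicol, diluted 1/100, grown with shaking to OD600 ≈ 0.4. Incubated with AIP-1 (0.01 nM to 10 μM) plus compounds (0–100 μM) for 55 min at 37 °C; quenched with sodium azide; β-lactamase read with nitrocefin. Triplicate, ≥2 independent occasions; IC50 fitted.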

Series [5] concerns Staphylococcus aureus. Briefly: Antimicrobial activity against Staphylococcus aureus RN6390B assessed as growth inhibition after 18 hrs by spectrophotometry. The format is functional.
Series [6] relates to Staphylococcus aureus. Kind of series: Noncompetitive inhibition of AgrC-I in AIP-1-induced Staphylococcus aureus RN6390B at 5 to 25 uM after 55 mins by kinetic study. The gist of the method: as §2
The subject of series [7] is Staphylococcus aureus. Kind of series: Antimicrobial activity against Staphylococcus aureus USA300 assessed as growth inhibition at 100 uM after 18 hrs by spectrophotometry. The format is functional, organism-based. A digest of the protocol:
as §1

Series [8] deals with Staphylococcus aureus. Kind of series: Noncompetitive inhibition of AgrC-I in AIP-1-induced Staphylococcus aureus RN6390B assessed as reduction in maximum level of activation at 25 to 100 uM after 55 mins by kinetic study relative to control. A digest of the protocol: as §2
The test system of series [9] is Staphylococcus aureus. Briefly: Antimicrobial activity against Staphylococcus aureus Newman in NMRI mouse septic arthritis model. The format is functional, organism-based. A digest of the protocol:
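Mice were given test agent at 10 mg/kg body weight or PBS (control) and then challenged with S. aureus. Arthritis frequency and arthritic index were scored over a 10 day period.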

For series [10], the system named is Staphylococcus aureus. Briefly: Inhibition of Staphylococcus aureus adherence to human nasal squamous epithelial cells at 10 uM after 1 hr. Particulars: Epithelial cell. The format is functional, organism-based. The gist of the method: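 Desquamated human nasal squamous epithelial cells, untreated or compound-treated, were incubated with S. aureus. Bound bacteria were counted per 100 nasal cells, as the mean of three experiments run in duplicate.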

For series [11], the system named is Staphylococcus aureus. Briefly: Noncompetitive inhibition of AgrC-I in AIP-1-induced Staphylococcus aureus RN6390B at 25 to 100 uM after 55 mins by kinetic study. A digest of the protocol:
as §2

As to `CCCCCCCCNC(=O)CC(=O)N[C@H]1CCOC1=O`, the “growth inhibition (GI)” value in the series with Staphylococcus aureus [1] is “inactive”. In the series with Staphylococcus aureus [2], the inhibition result was “inactive”.
Regarding `CCCCCC(=O)C1=C(O)COC1=O`, the Activity result in series [3] is listed as “Not Active”. Besides, the “growth inhibition (GI)” value in the series on Staphylococcus aureus [1] is “inactive”.
For the compound `O=C1N[C@@H](CCO)C(=O)/C1=C(/O)Cc1ccc([N+](=O)[O-])cc1`, the “growth inhibition (GI)” value in the series on Staphylococcus aureus [1] is “inactive”. Further, in the series with Staphylococcus aureus [2], the inhibition result was “inactive”.
Regarding `CCCCCCCCCC(=O)CC(N)=O`, the “growth inhibition (GI)” value in the series with Staphylococcus aureus [1] is “inactive”. Besides, in the series with Staphylococcus aureus [2], the inhibition entry was “inactive”.
For the compound `CC(C)CCCCCCC(=O)C1=C(O)COC1=O`, the “growth inhibition (GI)” value with Staphylococcus aureus [1] was “inactive”. The inhibition entry in the series on Staphylococcus aureus [2] is “inactive”.
As for `O=C(Cc1ccc([N+](=O)[O-])cc1)C1=C(O)COC1=O`, in the series with Staphylococcus aureus [1], the “growth inhibition (GI)” value is “inactive”. In addition, the inhibition entry with Staphylococcus aureus [2] is “inactive”.
Broadly, the IC50 is the point on the concentration scale where inhibition reaches its midpoint. Read a low IC50 as greater potency in that assay. As a reminder, the MIC is the lowest concentration found to suppress growth. Regarding `CCCCCCCCCCCC(=O)C1=C(O)COC1=O`, the Activity result in [3] is on record as “Not Active”. The compound further returned an IC50 in [4] of 6 µM. The MIC in the series with Staphylococcus aureus [5] came out at 25 µM (≈ 7.06 µg/mL). Besides, the inhibition result with Staphylococcus aureus [6] is “Active”.
As to `O=C(Cc1ccc(Br)cc1)C1=C(O)COC1=O`, in the series on Staphylococcus aureus [1], the “growth inhibition (GI)” value is “inactive”. In addition, the inhibition entry in the series on Staphylococcus aureus [2] is “inactive”.
In the case of `CCCCCCCCN(C)C(=O)CC(=O)N[C@H]1CCOC1=O`, in the series with Staphylococcus aureus [1], the “growth inhibition (GI)” value is “inactive”. Besides, the inhibition result in the series on Staphylococcus aureus [2] was “inactive”.
Consider `CCCCCCCCCCCCC/C(O)=C1/C(=O)N[C@@H](CCO)C1=O`, for which inhibition in series [4] was half-maximal at 14 µM (IC50). For the same compound, in the series on Staphylococcus aureus [5], the MIC came to 12.5 µM (≈ 4.42 µg/mL).
As for `CCCCCCCCCCCC(=O)N[C@H]1CCOC1=O`, in the series on Staphylococcus aureus [1], the “growth inhibition (GI)” value is “inactive”. The inhibition entry with Staphylococcus aureus [2] is “inactive”.
For `CCCCCCCCCC(=O)CC(=O)N[C@H]1CCSC1=O`, the “growth inhibition (GI)” value with Staphylococcus aureus [1] is “inactive”. Also, the inhibition entry in the series with Staphylococcus aureus [2] is “inactive”.
For `CCCCCCCCCC(=O)CC(=O)N[C@@H](CCO)C(=O)O`, the “growth inhibition (GI)” value in the series with Staphylococcus aureus [1] was “inactive”. The inhibition result in the series on Staphylococcus aureus [2] was “inactive”.
`CCCCCCC/C(O)=C1/C(=O)N[C@@H](CCO)C1=O`: the “growth inhibition (GI)” value with Staphylococcus aureus [1] and in the series on Staphylococcus aureus [7] was “inactive” in each case. In [4], this compound yielded an IC50 of 42 µM.
For the compound `O=C(COc1ccc(Br)cc1)C1=C(O)COC1=O`, the “growth inhibition (GI)” value in the series on Staphylococcus aureus [1] was “inactive”. In addition, in the series on Staphylococcus aureus [2], the inhibition entry is “inactive”.
In the case of `O=C1N[C@@H](CCO)C(=O)/C1=C(/O)CCCC1CCCCC1`, in the series on Staphylococcus aureus [1], the “growth inhibition (GI)” value was “inactive”. In addition, the inhibition result with Staphylococcus aureus [2] is “inactive”.
For `CCCCCCCCCC(=O)CC(=O)Nc1nccs1`, the “growth inhibition (GI)” value in the series with Staphylococcus aureus [1] was “inactive”. In addition, the inhibition entry with Staphylococcus aureus [2] is “inactive”.
Regarding `CCCC(=O)CC(=O)C1=C(O)COC1=O`, the “growth inhibition (GI)” value in the series on Staphylococcus aureus [1] is “inactive”. The inhibition result with Staphylococcus aureus [2] was “inactive”.
`CCCCCCCCC/C(O)=C1/C(=O)N[C@@H](C)C1=O` came in with an IC50 in series [4] of 20 µM. In the series with Staphylococcus aureus [5], the MIC stood at 100 µM (≈ 26.7 µg/mL).
For `CCCCCCCCCC(=O)CC(=O)N[C@@H]1CCOC1=O` the same measures were 37 µM and 100 µM (≈ 29.7 µg/mL).
For `CCCCCCCCCCC/C(O)=C1/C(=O)N[C@@H](CCO)C1=O` the same measures were 13 µM and 25 µM (≈ 8.14 µg/mL).
`CCCCCCCCC/C(O)=C1\C(=O)CNC1=O`: in [4], 30 µM corresponded to half-maximal inhibition (IC50). For the same compound, the MIC in the series on Staphylococcus aureus [5] worked out at 100 µM (≈ 25.3 µg/mL).
Take `O=C(CCCc1ccccc1)CC(=O)N[C@H]1CCOC1=O`: the “growth inhibition (GI)” value in the series on Staphylococcus aureus [1] was “inactive”. The inhibition result in the series with Staphylococcus aureus [2] was “inactive”.
In the case of `CCCCCCCCCC(=O)C1=C(O)COC1=O`, in series [3], the Activity entry is “Not Active”. In series [4], this compound returned an IC50 of 21 µM. Besides, the MIC in the series on Staphylococcus aureus [5] stood at 50 µM (≈ 12.7 µg/mL).
Take `CCCCCCCCOC(=O)CC(=O)N[C@H]1CCOC1=O`: in the series with Staphylococcus aureus [1], the “growth inhibition (GI)” value is “inactive”. The inhibition entry with Staphylococcus aureus [2] was “inactive”.
Consider `CCC/C(O)=C1/C(=O)N[C@@H](CCO)C1=O`, for which the “growth inhibition (GI)” value with Staphylococcus aureus [1] was “inactive”. Besides, the inhibition entry with Staphylococcus aureus [2] was “inactive”.
In series [4], `CCCCCCCCCC/C(O)=C1/C(=O)N[C@@H](CCO)C1=O` returned an IC50 of 10 µM. For the same compound, the MIC in the series with Staphylococcus aureus [5] turned out to be 50 µM (≈ 15.6 µg/mL).
On to `CCCCCCCCCC(=O)CC(=O)N[C@H]1CC(=O)NC1=O`, for which the “growth inhibition (GI)” value with Staphylococcus aureus [1] was “inactive”. Besides, the inhibition entry in the series on Staphylococcus aureus [2] is “inactive”.
For `CCCCCCCCC/C(O)=C1/C(=O)N[C@H](CCO)C1=O`, the “growth inhibition (GI)” value in the series with Staphylococcus aureus [1] is “inactive”. This compound displayed an IC50 in series [4] of 28 µM.
With `CCCCCCCCCC(=O)CC(=O)O[C@H]1CCOC1=O`, the “growth inhibition (GI)” value in the series with Staphylococcus aureus [1] was “inactive”. Further, in the series with Staphylococcus aureus [2], the inhibition result was “inactive”.
As to `CCCCCCCCCC(=O)CC(=O)N[C@H]1CCNC1=O`, the “growth inhibition (GI)” value with Staphylococcus aureus [1] was “inactive”. Moreover, in the series with Staphylococcus aureus [2], the inhibition result is “inactive”.
As to `CCCCCCCCC/C(O)=C1/C(=O)N[C@@H](CCO)C1=O`, the result in series [3] was Active. In addition, in series [4], the IC50 amounted to 42 µM. The MIC in the series with Staphylococcus aureus [5] amounted to 100 µM (≈ 29.7 µg/mL). In addition, in the series with Staphylococcus aureus [8], the fold change (FC) is 10. Further, the result in the series on Staphylococcus aureus [9] was inactive. Further, the inhibition entry with Staphylococcus aureus [10] was “Active”.
With `CCCCCCCCCC(=O)CC(=O)C1=C(O)COC1=O`, in the series on Staphylococcus aureus [1], the “growth inhibition (GI)” value is “inactive”. The inhibition result with Staphylococcus aureus [2] is “inactive”.
Take `CCCCC/C=C/CCC(=O)C1=C(O)COC1=O`: in series [4], the IC50 is 22 µM. Further, in the series with Staphylococcus aureus [5], the MIC was 50 µM (≈ 12.6 µg/mL).
On to `CCCCCCCCCC(=O)CC(=O)N[C@H]1CCC(=O)NC1=O`, for which, in the series on Staphylococcus aureus [1], the “growth inhibition (GI)” value was “inactive”. In addition, the inhibition result in the series on Staphylococcus aureus [2] is “inactive”.
As to `O=C(CCCC1CCCCC1)CC(=O)N[C@H]1CCOC1=O`, the “growth inhibition (GI)” value with Staphylococcus aureus [1] is “inactive”. Also, the inhibition entry in the series with Staphylococcus aureus [2] is “inactive”.
Compound `CCCCCCCCCC(=O)CC(=O)N[C@H]1CCOC1=O` yielded an IC50 in [4] of 22 µM. Besides, the inhibition entry in the series on Staphylococcus aureus [11] is “Active”.
With `CCCCCCCCCC(O)CC(=O)N[C@H]1CCOC1=O` (stereo not given in full), in the series on Staphylococcus aureus [1], the “growth inhibition (GI)” value was “inactive”. For the same compound, the inhibition result with Staphylococcus aureus [2] was “inactive”.
Regarding `CCCCCC/C=C\CCCC(=O)C1=C(O)COC1=O`, the “growth inhibition (GI)” value in the series with Staphylococcus aureus [1] is “inactive”. Also, the IC50 in series [4] stood at 88 µM.
Turning to `CCCCC/C=C/CCC(=O)CC(=O)N[C@H]1CCOC1=O`, in the series with Staphylococcus aureus [1], the “growth inhibition (GI)” value was “inactive”. Also, in the series with Staphylococcus aureus [2], the inhibition entry is “inactive”.
Regarding `CCCCCCCCCCCCCCCC(=O)C1=C(O)COC1=O`, in the series with Staphylococcus aureus [1], the “growth inhibition (GI)” value is “inactive”. The compound further registered an IC50 in series [4] of 13 µM.
